Our source for the Activity values is ChEMBL document CHEMBL4043093, “2-Oxo-3, 4-dihydropyrimido[4, 5-d]pyrimidinyl derivatives as new irreversible pan fibroblast growth factor receptor (FGFR) inhibitors” (Eur J Med Chem, 2017).

The target of experiment [1] is Atypical kinase COQ8A, mitochondrial (Homo sapiens) (UniProt Q8NI60). As to the kind of experiment: Inhibition of wild-type human […] ADCK3 (M280 to Q647 residues) expressed in Escherichia coli BL21 assessed as residual activity at 1000 nM after 30 mins by Kinomescan method relative to control. The method in brief: (§1)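 Single-point screen at a fixed 1 µM, run within a 456-kinase DiscoveRx KINOMEscan panel. Each kinase's read-out is Percent Control, i.e. signal relative to a control without compound. Hits were scored by a Percent Control < 35 cut-off, and an S(35) selectivity score was calculated across the non-mutant kinases.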

The target of experiment [2] is Casein kinase I isoform gamma-2 (Homo sapiens) (UniProt P78368). As to the kind of experiment: Inhibition of wild-type human full length CSNK1G2 (M1 to K415 residues) expressed in Escherichia coli BL21 assessed as residual activity at 1000 nM after 30 mins by Kinomescan method relative to control. Put shortly:
as §1

The target of experiment [3] is Epithelial discoidin domain-containing receptor 1 (Homo sapiens) (UniProt Q08345). Put plainly: Inhibition of wild-type human partial length DDR1 (R565 to V876 residues) expressed in Escherichia coli BL21 assessed as residual activity at 1000 nM after 30 mins by Kinomescan method relative to control.
The target of experiment [4] is Serine/threonine-protein kinase MRCK gamma (Homo sapiens) (UniProt Q6DT37). Put plainly: Inhibition of wild-type human partial length DMPK2 (S46 to S408 residues) expressed in Escherichia coli BL21 assessed as residual activity at 1000 nM after 30 mins by Kinomescan method relative to control.
The target of experiment [5] is Serine/threonine-protein kinase 17A (Homo sapiens) (UniProt Q9UEE5). As to the kind of experiment: Inhibition of wild-type human partial length DRAK1 (R32 to E363 residues) expressed in Escherichia coli BL21 assessed as residual activity at 1000 nM after 30 mins by Kinomescan method relative to control.
In experiment [6] the target is Ephrin type-B receptor 6 (Homo sapiens) (UniProt O15197). Put plainly: Inhibition of wild-type human partial length EPHB6 (Q634 to P948 residues) expressed in HEK293 cells assessed as residual activity at 1000 nM after 30 mins by Kinomescan method relative to control. The class given is cell-based.
The species named for experiment [7] is Homo sapiens. As to the kind of experiment: Inhibition of human partial length FLT3 ITD/D835V double mutant expressed in Escherichia coli BL21 assessed as residual activity at 1000 nM after 30 mins by Kinomescan method relative to control. Put shortly:
(§2)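 KINOMEscan binding panel of 456 kinases, with the test compound at a single concentration of 1 µM. Read-out is Percent Control.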

Experiment [8] concerns the target Serine/threonine-protein kinase LATS2 (Homo sapiens) (UniProt Q9NRM7). As to the kind of experiment: Inhibition of wild-type human partial length LATS2 (Q641 to V1088 residues) expressed in HEK293 cells assessed as residual activity at 1000 nM after 30 mins by Kinomescan method relative to control. The class given is cell-based.
Experiment [9] concerns the target Mitogen-activated protein kinase kinase kinase 3 (Homo sapiens) (UniProt Q99759). As to the kind of experiment: Inhibition of wild-type human partial length MAP3K3 (E320 to Y626 residues) expressed in HEK293 cells assessed as residual activity at 1000 nM after 30 mins by Kinomescan method relative to control. The experiment is classed as cell-based.
The target of experiment [10] is Mitogen-activated protein kinase kinase kinase kinase 2 (Homo sapiens) (UniProt Q12851). As to the kind of experiment: Inhibition of wild-type human partial length MAP4K2 (M1 to G318 residues) expressed in HEK293 cells assessed as residual activity at 1000 nM after 30 mins by Kinomescan method relative to control. The experiment is classed as cell-based.
Experiment [11] addresses Dual specificity mitogen-activated protein kinase kinase 4 (Homo sapiens) (UniProt P45985). As to the kind of experiment: Inhibition of wild-type human partial length MEK4 (S84 to D399 residues) expressed in HEK293 cells assessed as residual activity at 1000 nM after 30 mins by Kinomescan method relative to control. The class given is cell-based.
Experiment [12] concerns the target Mitogen-activated protein kinase kinase kinase 9 (Homo sapiens) (UniProt P80192). Put plainly: Inhibition of wild-type human partial length MLK1 (V88 to W426 residues) expressed in Escherichia coli BL21 assessed as residual activity at 1000 nM after 30 mins by Kinomescan method relative to control.
Experiment [13] has as its target Serine/threonine-protein kinase MRCK alpha (Homo sapiens) (UniProt Q5VT25). Put plainly: Inhibition of wild-type human partial length MRCKA (L57 to V418 residues) expressed in Escherichia coli BL21 assessed as residual activity at 1000 nM after 30 mins by Kinomescan method relative to control.
Experiment [14] has as its target Serine/threonine-protein kinase Nek4 (Homo sapiens) (UniProt P51957). Put plainly: Inhibition of wild-type human full length NEK4 (M1 to F841 residues) expressed in HEK293 cells assessed as residual activity at 1000 nM after 30 mins by Kinomescan method relative to control. The experiment is classed as cell-based. The method in brief: (§3)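 Single-concentration screen at 1 µM across a 456-kinase KINOMEscan panel. The read-out is Percent Control for each kinase.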

For experiment [15], the target named is Cyclin-dependent kinase 17 (Homo sapiens) (UniProt Q00537). As to the kind of experiment: Inhibition of wild-type human full length PCTK2 (M1 to F523 residues) expressed in Escherichia coli BL21 assessed as residual activity at 1000 nM after 30 mins by Kinomescan method relative to control. Put shortly: as §3
For experiment [16], the system named is Phosphatidylinositol 4,5-bisphosphate 3-kinase catalytic subunit alpha isoform (Homo sapiens), P42336 [H1047L]. Put plainly: Inhibition of human partial length PIK3CA H1047L mutant (R108 to N1068 residues) expressed in HEK293 cells assessed as residual activity at 1000 nM after 30 mins by Kinomescan method relative to control. The experiment is classed as cell-based. Put shortly:
as §2

For experiment [17], the system named is Phosphatidylinositol 4,5-bisphosphate 3-kinase catalytic subunit alpha isoform (Homo sapiens), P42336 [I800L]. Put plainly: Inhibition of human partial length PIK3CA I800L mutant (R108 to N1068 residues) expressed in HEK293 cells assessed as residual activity at 1000 nM after 30 mins by Kinomescan method relative to control. The experiment is classed as cell-based. Put shortly: as §1

In experiment [18] the target is Phosphatidylinositol 5-phosphate 4-kinase type-2 beta (Homo sapiens) (UniProt P78356). As to the kind of experiment: Inhibition of wild-type human full length PIP5K2B (M1 to T416 residues) expressed in Escherichia coli BL21 assessed as residual activity at 1000 nM after 30 mins by Kinomescan method relative to control. Put shortly: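 Single-concentration screen at 1 µM against a 456-kinase panel (KINOMEscan). Read-out is Percent Control for each kinase. Across the 403 non-mutant kinases, an S(35) selectivity score was derived as the fraction of kinases with Percent Control < 35.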

Experiment [19] has as its target Serine/threonine-protein kinase TAO3 (Homo sapiens) (UniProt Q9H2K8). Put plainly: Inhibition of wild-type human partial length TAOK3 (M1 to T316 residues) expressed in HEK293 cells assessed as residual activity at 1000 nM after 30 mins by Kinomescan method relative to control. The class given is cell-based.
In experiment [20] the target is Tyrosine-protein kinase Yes (Homo sapiens) (UniProt P07947). Put plainly: Inhibition of wild-type human partial length YES (T257 to L543 residues) expressed in Escherichia coli BL21 assessed as residual activity at 1000 nM after 30 mins by Kinomescan method relative to control.

Serine/threonine-protein kinase 17A (Homo sapiens), sequence (Q9UEE5 whole entry, the tested form may be a part): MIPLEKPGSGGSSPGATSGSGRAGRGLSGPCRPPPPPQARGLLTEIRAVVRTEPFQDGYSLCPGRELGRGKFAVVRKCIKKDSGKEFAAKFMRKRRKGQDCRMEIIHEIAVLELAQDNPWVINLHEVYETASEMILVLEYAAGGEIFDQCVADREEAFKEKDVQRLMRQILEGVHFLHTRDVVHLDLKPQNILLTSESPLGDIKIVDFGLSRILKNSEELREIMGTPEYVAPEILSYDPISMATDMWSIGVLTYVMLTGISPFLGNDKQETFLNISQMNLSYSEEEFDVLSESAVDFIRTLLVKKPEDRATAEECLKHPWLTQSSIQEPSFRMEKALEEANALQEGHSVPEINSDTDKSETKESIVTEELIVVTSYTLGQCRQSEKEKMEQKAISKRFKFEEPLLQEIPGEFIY
Casein kinase I isoform gamma-2 (Homo sapiens), sequence (P78368 whole entry, looked up, the tested form may be a part, canonical isoform): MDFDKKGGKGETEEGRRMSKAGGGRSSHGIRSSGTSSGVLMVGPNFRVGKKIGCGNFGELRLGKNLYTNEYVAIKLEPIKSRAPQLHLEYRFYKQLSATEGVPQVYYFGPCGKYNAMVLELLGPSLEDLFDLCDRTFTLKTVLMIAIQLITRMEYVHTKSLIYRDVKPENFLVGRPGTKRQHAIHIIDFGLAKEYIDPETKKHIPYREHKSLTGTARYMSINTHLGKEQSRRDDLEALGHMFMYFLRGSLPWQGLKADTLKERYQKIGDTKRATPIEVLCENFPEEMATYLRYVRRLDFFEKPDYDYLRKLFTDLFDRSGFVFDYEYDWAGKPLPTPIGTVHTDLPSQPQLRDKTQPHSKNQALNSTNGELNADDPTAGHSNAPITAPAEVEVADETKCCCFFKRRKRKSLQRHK
Mitogen-activated protein kinase kinase kinase 9 (Homo sapiens), sequence (P80192 whole entry, looked up, the tested form may be a part): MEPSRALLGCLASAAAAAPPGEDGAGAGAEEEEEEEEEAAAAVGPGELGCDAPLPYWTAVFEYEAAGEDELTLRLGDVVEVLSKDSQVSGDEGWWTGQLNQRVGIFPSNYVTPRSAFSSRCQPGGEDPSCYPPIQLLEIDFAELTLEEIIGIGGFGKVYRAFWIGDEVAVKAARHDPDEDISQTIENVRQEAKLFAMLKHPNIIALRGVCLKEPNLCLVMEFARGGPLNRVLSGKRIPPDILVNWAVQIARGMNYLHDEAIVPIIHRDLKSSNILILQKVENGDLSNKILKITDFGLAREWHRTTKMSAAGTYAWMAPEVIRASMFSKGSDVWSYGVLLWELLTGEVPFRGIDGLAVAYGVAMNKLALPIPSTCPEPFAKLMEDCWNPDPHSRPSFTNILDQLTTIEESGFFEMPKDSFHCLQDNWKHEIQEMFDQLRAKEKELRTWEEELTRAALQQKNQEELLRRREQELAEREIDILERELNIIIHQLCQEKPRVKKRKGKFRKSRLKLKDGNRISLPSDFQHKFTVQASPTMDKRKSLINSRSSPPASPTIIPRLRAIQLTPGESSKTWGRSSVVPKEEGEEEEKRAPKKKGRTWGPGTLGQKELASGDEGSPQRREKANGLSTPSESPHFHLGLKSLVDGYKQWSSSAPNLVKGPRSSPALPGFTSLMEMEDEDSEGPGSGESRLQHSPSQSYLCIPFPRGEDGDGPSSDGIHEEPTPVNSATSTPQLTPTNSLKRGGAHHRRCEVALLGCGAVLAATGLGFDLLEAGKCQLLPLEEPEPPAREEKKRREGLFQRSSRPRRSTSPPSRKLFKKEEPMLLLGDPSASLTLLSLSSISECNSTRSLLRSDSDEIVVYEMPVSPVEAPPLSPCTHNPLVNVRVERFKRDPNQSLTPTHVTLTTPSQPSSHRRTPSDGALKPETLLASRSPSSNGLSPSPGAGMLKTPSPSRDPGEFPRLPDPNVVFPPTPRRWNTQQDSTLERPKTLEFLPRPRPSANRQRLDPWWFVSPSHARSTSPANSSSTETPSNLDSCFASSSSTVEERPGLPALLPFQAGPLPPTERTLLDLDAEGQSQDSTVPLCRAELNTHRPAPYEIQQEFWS
Serine/threonine-protein kinase MRCK alpha (Homo sapiens), sequence (Q5VT25 whole entry, the tested form may be a part): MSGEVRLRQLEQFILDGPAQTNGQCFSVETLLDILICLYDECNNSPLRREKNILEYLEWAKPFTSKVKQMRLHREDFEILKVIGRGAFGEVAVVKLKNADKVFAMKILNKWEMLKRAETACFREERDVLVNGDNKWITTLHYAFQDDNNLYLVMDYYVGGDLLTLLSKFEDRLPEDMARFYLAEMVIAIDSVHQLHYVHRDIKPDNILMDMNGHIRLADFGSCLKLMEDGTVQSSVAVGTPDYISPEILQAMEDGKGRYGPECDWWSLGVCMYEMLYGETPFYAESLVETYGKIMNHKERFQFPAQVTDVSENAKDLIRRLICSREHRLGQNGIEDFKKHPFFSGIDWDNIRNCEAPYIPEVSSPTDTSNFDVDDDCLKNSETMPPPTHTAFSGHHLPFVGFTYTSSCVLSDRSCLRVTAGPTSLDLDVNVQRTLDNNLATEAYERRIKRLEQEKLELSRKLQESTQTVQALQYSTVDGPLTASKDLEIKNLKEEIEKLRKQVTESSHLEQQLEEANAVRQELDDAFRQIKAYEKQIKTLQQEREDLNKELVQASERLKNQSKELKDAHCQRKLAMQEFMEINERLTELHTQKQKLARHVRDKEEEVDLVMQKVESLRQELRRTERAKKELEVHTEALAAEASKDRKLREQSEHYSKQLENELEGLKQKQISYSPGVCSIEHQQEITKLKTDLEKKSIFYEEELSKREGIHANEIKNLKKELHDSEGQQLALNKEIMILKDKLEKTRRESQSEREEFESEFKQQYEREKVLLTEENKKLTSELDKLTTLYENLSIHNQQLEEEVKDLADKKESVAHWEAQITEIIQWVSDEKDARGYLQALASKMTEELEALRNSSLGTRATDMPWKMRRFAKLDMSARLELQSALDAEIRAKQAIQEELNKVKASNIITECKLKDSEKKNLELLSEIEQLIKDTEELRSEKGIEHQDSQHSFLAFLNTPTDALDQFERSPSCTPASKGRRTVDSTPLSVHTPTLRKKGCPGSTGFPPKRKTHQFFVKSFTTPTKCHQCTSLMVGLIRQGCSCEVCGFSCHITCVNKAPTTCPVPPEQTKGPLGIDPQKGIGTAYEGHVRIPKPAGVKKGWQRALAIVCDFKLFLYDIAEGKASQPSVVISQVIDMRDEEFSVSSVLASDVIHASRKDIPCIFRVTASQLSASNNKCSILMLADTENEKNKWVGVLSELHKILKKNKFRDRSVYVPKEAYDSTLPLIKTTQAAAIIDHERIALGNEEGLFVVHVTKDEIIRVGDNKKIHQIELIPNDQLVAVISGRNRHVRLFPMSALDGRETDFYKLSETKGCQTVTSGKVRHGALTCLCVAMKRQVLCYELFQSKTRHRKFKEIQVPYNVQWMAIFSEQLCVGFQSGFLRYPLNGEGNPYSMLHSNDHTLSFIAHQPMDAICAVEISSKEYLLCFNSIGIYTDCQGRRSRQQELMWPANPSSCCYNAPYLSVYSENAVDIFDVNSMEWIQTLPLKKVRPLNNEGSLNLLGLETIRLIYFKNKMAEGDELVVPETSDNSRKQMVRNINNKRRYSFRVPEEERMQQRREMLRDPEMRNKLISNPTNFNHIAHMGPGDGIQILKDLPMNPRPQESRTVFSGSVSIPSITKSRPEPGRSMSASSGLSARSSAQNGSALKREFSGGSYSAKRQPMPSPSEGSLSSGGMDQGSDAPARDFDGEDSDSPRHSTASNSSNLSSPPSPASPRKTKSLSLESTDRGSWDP
Cyclin-dependent kinase 17 (Homo sapiens), sequence (Q00537 whole entry, looked up, the tested form may be a part, canonical isoform): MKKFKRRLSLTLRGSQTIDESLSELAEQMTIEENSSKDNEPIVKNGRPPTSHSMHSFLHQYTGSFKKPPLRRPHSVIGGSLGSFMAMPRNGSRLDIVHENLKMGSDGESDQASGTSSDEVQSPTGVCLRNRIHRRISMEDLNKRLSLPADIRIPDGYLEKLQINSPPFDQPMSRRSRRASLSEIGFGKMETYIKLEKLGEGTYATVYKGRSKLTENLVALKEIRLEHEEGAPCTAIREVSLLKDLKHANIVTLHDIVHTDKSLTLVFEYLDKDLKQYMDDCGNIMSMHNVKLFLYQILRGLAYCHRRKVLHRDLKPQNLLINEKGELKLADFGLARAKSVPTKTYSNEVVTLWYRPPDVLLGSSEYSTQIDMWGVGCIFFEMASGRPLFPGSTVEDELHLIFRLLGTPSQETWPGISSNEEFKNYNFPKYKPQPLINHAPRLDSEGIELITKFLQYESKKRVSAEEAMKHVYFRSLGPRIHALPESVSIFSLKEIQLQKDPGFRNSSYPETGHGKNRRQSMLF
Mitogen-activated protein kinase kinase kinase 3 (Homo sapiens), sequence (Q99759 whole entry, the tested form may be a part): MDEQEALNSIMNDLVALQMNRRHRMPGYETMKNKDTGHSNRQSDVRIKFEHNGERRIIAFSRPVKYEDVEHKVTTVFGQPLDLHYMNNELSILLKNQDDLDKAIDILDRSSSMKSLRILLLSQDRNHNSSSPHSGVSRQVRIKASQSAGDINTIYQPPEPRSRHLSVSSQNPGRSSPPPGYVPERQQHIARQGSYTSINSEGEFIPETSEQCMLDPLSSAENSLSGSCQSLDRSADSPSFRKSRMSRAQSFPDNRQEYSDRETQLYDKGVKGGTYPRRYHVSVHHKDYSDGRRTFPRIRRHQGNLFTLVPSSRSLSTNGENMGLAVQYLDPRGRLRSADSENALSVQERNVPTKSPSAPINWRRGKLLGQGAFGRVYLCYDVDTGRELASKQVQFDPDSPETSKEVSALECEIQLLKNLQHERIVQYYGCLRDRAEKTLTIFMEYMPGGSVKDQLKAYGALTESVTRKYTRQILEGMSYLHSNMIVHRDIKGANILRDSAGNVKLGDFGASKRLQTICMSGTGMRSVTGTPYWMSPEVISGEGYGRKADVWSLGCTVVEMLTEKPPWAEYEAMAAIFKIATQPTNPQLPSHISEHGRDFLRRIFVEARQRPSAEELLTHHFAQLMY

Take `COc1cc(OC)c(Cl)c(N2Cc3cnc(Nc4ccc(F)cc4)nc3N(C3CCN(C(=O)/C=C/CN(C)C)CC3)C2=O)c1Cl`: the Activity was 100% in [1]; 100% in [2]; 7% in [3]; 100% in experiment [4]; 96% in [5]; 67% in [6]. Further, the Activity was 98% in [7]; 100% in experiment [8]; 1.9% in experiment [9]; 100% in experiment [10]; 100% in [11]; 97% in [12]. Moreover, the Activity in [13] turned out to be 98%; in experiment [14], 100%; in [15] it was 90%; in experiment [16] it was 100%; in experiment [17] it was 83%; in experiment [18], 100%. In addition, the Activity in [19] stood at 36%; in experiment [20], 34%.
